Article PMC12099175 (Chemistry (Weinheim an Der Bergstrasse, Germany), 2025)
“Also recorded” adds a separate entry of the source. No end group written: not given here.

How the values were obtained:
Format in all cases: physicochemical
[1] = AFM surface morphology of amyloid fibrils; conditions: 1.5 mg/mL, pH 3.8, 24 h mixing at 37 °C, 5 µL dried on mica
Procedure, shortened: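 Hexapeptide at a final 1.5 mg/mL, pH 3.8, was stirred at 500–600 rpm at 37 °C for 24 h. This was the same stock used for FTIR and ECD. The 24-h solution was dropped on freshly cleaved mica and vacuum-dried for 24 h. Images were taken in dynamic mode near densely packed areas, with a 10×10 µm window and 512 pixels per line.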

[2] = Amyloid formation monitored by time-dependent far-UV ECD spectroscopy; conditions: for amyloidogenicity overall (in words): all tested conditions (H2O, 10% EtOH, 50% MeOH), FTIR, AFM; for amyloidogenicity overall (in words) / amyloid formation in 10% EtOH (in words) / amyloid formation in 50% MeOH (in words): ECD; for amyloid formation in 10% EtOH (in words): 10% EtOH:90% H2O (ε = 68.742); for amyloid formation in 10% EtOH (in words) / time to form amyloid in 50% MeOH / amyloid formation in 50% MeOH (in words) / time to form β-sheets / B-type ECD spectrum in water: 37 °C; for amyloid formation in 10% EtOH (in words) / amyloid formation in 50% MeOH (in words) / time to form β-sheets / B-type ECD spectrum in water: stirred 500–600 rpm; for time to form amyloid in 50% MeOH / amyloid formation in 50% MeOH (in words): 50% MeOH:50% H2O (ε = 51.347); for time to form amyloid in 50% MeOH: stirred; for time to form amyloid in 50% MeOH / time to form β-sheets / B-type ECD spectrum in water: ECD read-out; for time to form β-sheets / B-type ECD spectrum in water: 100% H2O
Procedure, shortened: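 Peptides were dissolved at 0.15–1.50 mg/mL in water, 10% EtOH or 50% MeOH. Concentration was set by A280 of 5-fold dilutions (ε Tyr 1280, Trp 5690 M⁻¹ cm⁻¹), with pH adjusted by NaOH/HCl. Samples were stirred at 500–600 rpm, 37 °C, and measured directly at 0–168 h. Spectra covered 185–260 nm, 0.1 mm cell, 25 °C, three scans averaged, solvent-subtracted, Savitzky–Golay smoothed, and converted to mean residue ellipticity.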

[3] = Water solubility / peptide concentration needed for amyloid formation; conditions: pure water

Substance | AFM morphology (in words) [1] | amyloidogenicity overall (in words) [2] | amyloid formation in 10% EtOH (in words) [2] | time to form amyloid in 50% MeOH [2] | amyloid formation in 50% MeOH (in words) [2] | time to form β-sheets / B-type ECD spectrum in water [2] | ECD mean residue ellipticity Θ, positive maximum at 208 nm ([2]; B-type spectrum after 24 hours) | ECD mean residue ellipticity Θ at 202 nm ([2]; 50% MeOH, B-type signal) | water solubility (in words) [3]
GNNQQNY [GNNQQNY, reference compound] | Fibrillar amyloid formation | – | – | – | – | – | – | – | –
LNIQWL [LNIQWL] | granular | remains amyloidogenic | – | – | – | – | – | – | –
LNQQNY [LNQQNY] | – | highly amyloidogenic | forms amyloid very slowly | ≤ 24 h | – | – | – | – | –
LYIQNL [LYIQNL] | – | highly amyloidogenic | form amyloid | – | form amyloid | – | – | – | –
LYIQNY [LYIQNY] | – | highly amyloidogenic | rapid amyloid formation | – | rapid amyloid formation; also recorded: faster assembly | – | – | – | water‐soluble
LYIQWL [LYIQWL] | Fibrillar amyloid formation | highly amyloidogenic | form amyloid | – | form amyloid | 1 h | – | – | –
NNIQWL [NNIQWL] | no evidence of filament formation | did not form amyloid under any of the tested conditions | – | – | – | – | – | – | –
NNQQNY [NNQQNY] | Fibrillar amyloid formation | highly amyloidogenic | preventing amyloid formation | within hours; also recorded: a few hours | β‐sheets formed; also recorded: forms amyloid in 50% MeOH | – | – | ~53000 deg cm^2 dmol^−1 | highly water‐soluble

The next lines start with results.

AFM morphology (in words) [1] | amyloidogenicity overall (in words) [2] | amyloid formation in 10% EtOH (in words) [2] | time to form amyloid in 50% MeOH [2] | amyloid formation in 50% MeOH (in words) [2] | time to form β-sheets / B-type ECD spectrum in water [2] | ECD mean residue ellipticity Θ, positive maximum at 208 nm ([2]; B-type spectrum after 24 hours) | ECD mean residue ellipticity Θ at 202 nm ([2]; 50% MeOH, B-type signal) | Substance | water solubility (in words) [3]
– | highly amyloidogenic | Amyloid formation is confirmed | – | Amyloid formation is confirmed | – | ~+57000 deg cm^2 dmol^−1 | – | LYQQNY [LYQQNY] | –
empty AFM image | – | – | – | very slow amyloid formation | – | – | – | NNQQNL [NNQQNL] | –
no detectable structures | resists amyloid formation | – | – | No amyloid formation was observed | > 144 h | – | – | NNQQWL [NNQQWL] | –
